Compound activity from PubChem.
STAT3 activator – activators of IL-6 induced STAT3 signaling; U3A cells, IL-6 STAT3-luciferase reporter, luminescence; 100% = signal with IL-6 EC80 alone; activation (% of control), % at 5.6 µM; hit rate 0.91% among 190,000;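 active means activation above the screen-wide mean of compound activation plus 3 SD, cut at about 130% in these data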;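 further: 0% = background luminescence of wells with medium and substrate only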
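Assay system – human STAT1-deficient U3A cells with stable STAT3-luciferase reporter · Also added – IL-6 (33 ng/mL) · Schedule – compound 1 h, then IL-6 6 h at 37 °C · Technique – reporter luminescence signal · Evaluation – % activation versus median of IL-6-stimulated wells · Benchmarks – IL-6-only wells as 100% reference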
NF-kB neuron act – compounds increasing NF-kB expression in human neuronal cells; NF-kB reporter expression; hits give high values; AID 1239; fold change at 12.5 µM; hit rate 1.6% among 190,000; in the data active means fold change above about 3.3
APP 5'UTR act – activates APP 5'UTR luciferase reporter | SH-SY5Y APP 5'UTR luciferase reporter, luminescence; zero percent = DMSO vehicle wells | activation, % at 2 µM | hit rate 1% among 190,000;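 active means activation above a set limit, based on mean plus 3 SD of controls, cut at about 140% in these data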
STAT3 blocker – reduces IL-6 driven STAT3 reporter signal. hit rate 0.89% among 190,000. U3A cells, IL-6 STAT3-luciferase reporter, luminescence; host cell line lacks STAT1. AID 862. inhibition, % at 5.5 µM;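 active means inhibition above the mean inhibition across all screened compounds plus 3 SD, cut at about 44% in these data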;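 further: 0% = DMSO only wells and 100% = 100 µM nifuroxazide control wells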
STAT1 inh – inhibitors of IFN-gamma induced STAT1 signaling; hit rate 0.35% among 200,000; NIH 3T3 STAT1-luciferase reporter, luminescence; inhibition, % at 5.5 µM;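 active means inhibition above a set limit, the mean inhibition across all tested compounds plus 3 SD, cut at about 34% in these data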;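 further: 0% = IFN-gamma with DMSO and 100% = IFN-gamma with 300 µM nifuroxazide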
STAT1 activator – activators of IFN-gamma induced STAT1 signaling. NIH 3T3 STAT1-luciferase reporter, luminescence; 100% = IFN-gamma alone, no compound. activation (% of control), % at 5.5 µM. hit rate 2.6% among 200,000. AID 932;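 active means activation above the screen-wide mean activation plus 3 SD, cut at about 130% in these data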;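 further: raw ratio to IFN-gamma control signal so 100% means no change and 0% no light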
STAT1 activ conf – STAT1 activation, confirmation assay | shares compounds with STAT1 activator | hit rate 97% among 1,200 | AID 1262 | activation (% of control), % at 5.7 µM | NIH 3T3 STAT1-luciferase reporter, IFN-gamma potentiation, luminescence; 100% = IFN-gamma EC80 alone, no compound;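 active means activation above a set limit carried over from the earlier primary STAT1 screen, cut at about 140% in these data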;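 further: simple ratio to median IFN-gamma plus DMSO wells so 0% means no light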
NFkB act STAT1ct – activates NF-kappaB, counter-screen to STAT1 activators; shares compounds with STAT1 activator; HEK293T NF-kB luciferase reporter, TNF-alpha stimulated, luminescence; 100% = TNF-alpha with vehicle only; activation (% of control), % at 5.7 µM; hit rate 43% among 1,200; AID 1306;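 active means activation above the mean of solvent-only control wells plus 3 SD, set per campaign, cut at about 130% in these data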;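 further: TNF-alpha given at a submaximal dose yielding about 80% of full reporter signal; values are well signal over median control so 100% means no change and 0% no light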
STAT3 act STAT1c – human STAT3 activation in STAT1 activator counter-screen; shares compounds with STAT1 activator; activation (% of control), % at 5.7 µM; hit rate 46% among 1,200; U3A cells STAT3-luciferase reporter, IL-6, luminescence; cells lack STAT1; 100 = IL-6 alone, no compound effect;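 active means activation above the solvent-only control well mean plus 3 SD, set per plate batch, cut at about 110% in these data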;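 further: 0% = no luminescence and 100% = median IL-6 plus DMSO wells; higher means more STAT3 reporter activation so hits are non-selective activators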
An asterisk follows results filed as active; nt = no result shown. Compounds with a hit are over-represented: about 4.9% of the library has one in this group of screens.

SMILES	STAT3 activator	NF-kB neuron act	APP 5'UTR act	STAT3 blocker	STAT1 inh	STAT1 activator	STAT1 activ conf	NFkB act STAT1ct	STAT3 act STAT1c
CC(=O)Nc1ccc(N=Nc2ccc(O)cc2)cc1	93	9.2*	81	6	-59	152*	155*	124	111*
C=CCn1c(N2CCN(c3ccc(OC)cc3)CC2)nc2c1c(=O)[nH]c(=O)n2C	87	nt	-11	21	15	87	nt	nt	nt
COc1ccc(C(=O)NC(=S)Nc2ccccc2F)cc1	96	3	116	2	-66	158*	171*	134*	100
O=[N+]([O-])c1ccccc1/C=C/C=N/N1CCCCC1	97	4.5*	99	7	-60	155*	178*	130	111*
COCC(C)NC(=O)CSc1nc(-c2ccccc2)c(-c2ccccc2)o1 (centres undefined)	93	0.95	-1	5	11	89	nt	nt	nt
Cc1cc(C)c(S(=O)(=O)N2CCCOC2CNC(=O)C(=O)NCc2ccncc2)c(C)c1 (centres undefined)	79	1.1	-2	28	8	93	nt	nt	nt
COC(=O)N/N=C/c1cc(Cl)cc(Cl)c1OCc1ccc(F)cc1	103	1.1	-21	-1	9	92	nt	nt	nt
CCOC(=O)CC(=O)CSc1nc2ccc(OC)cc2cc1C	96	1.4	-6	10	-2	102	nt	nt	nt
CCc1ccc(-c2cn3c(n2)SCC3)cc1	79	7.2*	100	26	-56	154*	200*	130	96
CC(=O)c1cccc(Nc2nc(-c3ccccc3)cs2)c1	106	4.8*	170*	3	-74	168*	230*	152*	112*
CC1=CN2C(=N)/C(=C/c3ccc(C)o3)C(=O)N=C2S1	91	4.3*	161*	6	-111	201*	249*	141*	104
CCOC(=O)C1(CC/C(C)=N\NC(N)=O)CC(C)(C)OC1=O (centres undefined)	80	1.1	3	26	12	90	nt	nt	nt
CCOC(=O)C1(Cc2ccccc2C)CCCN(S(=O)(=O)c2cccnc2)C1 (centres undefined)	93	1.3	14	14	4	96	nt	nt	nt
O=C(CSc1cccc(C(F)(F)F)c1)Nc1ccc(Cl)cc1Cl	91	1.1	nt	16	10	91	nt	nt	nt
Cc1sc2nc3c4ccccc4c(NCc4ccco4)nn3c(=O)c2c1C	104	3.8*	136*	0	-62	157*	208*	155*	114*
CCCOc1ccc(-c2cc(C(F)(F)F)c(C#N)c(SCC(=O)O)n2)cc1	105	1.4	-10	-1	-4	102	nt	nt	nt
CCn1c(O)c(C=Nc2ccccc2)sc1=S	100	3.4*	191*	11	-84	176*	206*	139*	111*
O=C(Nc1ccc(O)cc1)c1c(O)c2c([nH]c1=O)CCCC2	83	1	162*	24	-65	155*	205*	139*	93
c1ccc(OCc2cc(-c3ccccc3)no2)cc1	90	2	59	12	-54	152*	169*	131	99
O=C(COc1ccc(Cl)cc1[N+](=O)[O-])NC1CCCCC1	88	nt	114	19	-65	160*	167*	121	111*
COCc1ccc(CN2CCc3c([nH]c4ccccc34)C2CC(C)C)o1 (centres undefined)	132	0.77	3	-32	-1	99	nt	nt	nt
C/C(=N\NC(=O)c1c(Br)c(C)nn1C)c1ccc(NC(=O)c2ccoc2C)cc1	99	1	-12	2	-22	120	nt	nt	nt
O=C(CS(=O)(=O)c1ccc(Cl)cc1)NCCS(=O)(=O)c1ccc(Cl)cc1	103	1	-5	3	2	98	nt	nt	nt
CCc1ccc(C2=NN(C(C)=O)C(c3ccco3)C2)cc1 (centres undefined)	107	4.7*	144*	-4	-69	160*	178*	133	123*
COc1cc(C)c(Br)cc1S(=O)(=O)NCc1ccccc1	91	1.4	15	16	-3	102	nt	nt	nt
SMILES	STAT3 activator	NF-kB neuron act	APP 5'UTR act	STAT3 blocker	STAT1 inh	STAT1 activator	STAT1 activ conf	NFkB act STAT1ct	STAT3 act STAT1c
O=C(Nc1nc(-c2nc3ccccc3s2)cs1)C1CC1	95	5.7*	238*	6	-65	162*	227*	128	117*
CCN(CC)S(=O)(=O)c1cc(Br)c(C)cc1OC	104	1.2	11	0	1	100	nt	nt	nt
COc1ccc(-n2ncc3c(NCC4CCCO4)ncnc32)cc1 (centres undefined)	94	2.7	114	10	-79	172*	182*	131	122*
Cc1cc(NC(=O)Nc2ccccc2F)ccc1Br	93	6.7*	213*	13	-93	181*	232*	141*	112*
O=C(Nc1nc2c(s1)CN(Cc1ccccc1)CC2)C1CCC1	117	1.9	9	-20	-27	125	nt	nt	nt
C/C(=N\Nc1nc2ccccc2[nH]1)c1ccc2c(c1)OCO2	107	1.2	36	-9	13	88	nt	nt	nt
CC(C)N(CCO)C(=O)CCc1nnc(CCCc2ccccc2)o1	84	1.6	-11	24	-8	107	nt	nt	nt
O=C(CCCCCN1C(=O)c2ccccc2C1=O)Nc1ccc(F)cc1	91	1.5	2	13	10	91	nt	nt	nt
Cc1ccc(NC(=O)CNS(=O)(=O)c2ccc(F)cc2)cc1C	94	1.2	15	13	-1	99	nt	nt	nt
CCC1CCC(NC(=O)Nc2cccc(OC)c2)CC1 (centres undefined)	113	4.5*	158*	-12	-67	159*	168*	132	123*
O=C(O)c1ccc(/C=C/c2nc3sc4c(c3c(=O)[nH]2)CCC4)cc1	95	1	-1	13	-4	102	nt	nt	nt
COCCn1c(C)cc(C(=O)COc2ncnc3ccc(Br)cc23)c1C	109	1.1	0	-9	3	95	nt	nt	nt
COc1cc(SC)ccc1C(=O)NCCc1ccccc1	111	3.5*	85	-10	-68	161*	169*	123	144*
COc1ccc(-c2noc(-c3ccco3)n2)cc1OC	108	5.7*	124	-4	-57	152*	202*	137*	119*
COc1ccc(Oc2ccc3c(C(F)(F)F)cc(C(F)(F)F)nc3n2)cc1	99	1.1	5	7	1	100	nt	nt	nt
COc1ccccc1OCc1cc(-c2ccccc2)no1	106	4.3*	80	4	-69	161*	184*	138*	106
